Reference: ChEMBL document CHEMBL4251722, “Identification of Ingol and Rhamnofolane Diterpenoids from Euphorbia resinifera and Their Abilities to Induce Lysosomal Biosynthesis” (2018)
Active and inactive are the calls of the source. The calls are words filed in the database; no cut-off is given here.

Assays:
HeLa [1] = assay: Induction of lysosomal biosynthesis in human HeLa cells assessed as increase in staining intensity after 3 hrs by LysoTracker Red DND-99 staining based assay; type: functional, cell-based
How it was run: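 HeLa cells exposed 3 h to 10, 20, 40 and 60 μM test agent, then stained with LysoTracker Red. Lysosome induction is read as fold of LysoTracker Red signal over the DMSO negative control, with HEP-14 as positive control. Three independent experiments.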

HeLa [2] = assay: Induction of lysosomal biosynthesis in human HeLa cells assessed as increase in staining intensity at 40 uM after 3 hrs by LysoTracker Red DND-99 staining based assay relative to control; type: functional
How it was run: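 HeLa cells given 40 μM for 3 h, then LysoTracker Red staining. Signal intensity is quantified as fold induction relative to DMSO-treated cells. HEP-14 at 40 μM is the positive control. Independent triplicates.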

HeLa [3] = assay: Induction of lysosomal biosynthesis in human HeLa cells assessed as increase in staining intensity at 40 uM by LysoTracker Red DND-99 staining based assay; type: functional, cell-based; conditions: TDE = time-dependent effect
How it was run: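 Time course in HeLa cells at 40 μM over five treatment intervals, followed by LysoTracker Red staining. Output is fold induction of staining versus DMSO control. n = 3 independent experiments.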

HeLa [4] = assay: Up regulation of cathepsin B mRNA expression in human HeLa cells at 40 uM after 3 hrs by TRIzol dye based qRT-PCR analysis; type: functional, cell-based
HeLa [5] = assay: Up regulation of cathepsin A mRNA expression in human HeLa cells at 40 uM after 3 hrs by TRIzol dye based qRT-PCR analysis; type: functional, cell-based
HeLa [6] = assay: Up regulation of LAMP1 mRNA expression in human HeLa cells at 40 uM after 3 hrs by TRIzol dye based qRT-PCR analysis; type: functional, cell-based
HeLa [7] = assay: Up regulation of ATP6V0E1 mRNA expression in human HeLa cells at 40 uM after 3 hrs by TRIzol dye based qRT-PCR analysis; type: functional, cell-based

SMILES | Activity (HeLa [1]) | Activity (HeLa [2]) [%] | Activity (HeLa [3]) | Activity (HeLa [4]) | Activity (HeLa [5]) | Activity (HeLa [6]) | Activity (HeLa [7])
COc1ccc([C@H](O)C(=O)O[C@@H]2/C(C)=C/[C@@]34O[C@@]3(C[C@H](C)[C@@H]4OC(C)=O)C(=O)[C@H](C)[C@H](OC(C)=O)[C@@H]3[C@H]([C@@H]2OC(C)=O)C3(C)C)cc1 | Dose-dependent effect | 155.9 | Tde | Active | Active | Active | Active
COc1ccc(CC(=O)O[C@@H]2/C(C)=C/[C@@]34O[C@@]3(C[C@H](C)[C@@H]4OC(C)=O)C(=O)[C@H](C)[C@H](OC(C)=O)[C@@H]3[C@H]([C@@H]2OC(C)=O)C3(C)C)cc1 | Dose-dependent effect | 140.7 | Tde | Active | Active | Active | Active
COc1ccc([C@H](O)C(=O)O[C@@H]2/C(C)=C/[C@@]34O[C@@]3(C[C@@](C)(O)[C@@H]4OC(C)=O)C(=O)[C@H](C)[C@H](OC(C)=O)[C@@H]3[C@H]([C@@H]2OC(C)=O)C3(C)C)cc1 | Dose-dependent effect | 143.5 | Tde | Active | Active | Active | Active
